# Where two headings read alike, the source gives them in different places. Where no end group is shown, it is not given here. [ ]: non-standard residue; d: D form. pT = C[C@@H](OP(=O)(O)O)[C@H](N)C(=O)O; pS = N[C@@H](COP(=O)(O)O)C(=O)O
# Key:
# [1] = target: Schizosaccharomyces pombe Nbs1 N-terminal FHA/BRCT-repeat fragment (1-324) (Schizosaccharomyces pombe) (UniProt O43070); assay: ITC
# [2] = target: human Nbs1 N-terminal FHA/BRCT-repeat fragment (1-382) (human) (UniProt O60934); assay: ITC
# [3] = target: T1, spNbs1 FHA/BRCT2 region (1-324) (Schizosaccharomyces pombe, UniProt O43070); assay: ITC of phosphopeptides with wild-type spNbs1 N-terminal fragment; assay type: binding
# T1 sequence (O43070 1-324): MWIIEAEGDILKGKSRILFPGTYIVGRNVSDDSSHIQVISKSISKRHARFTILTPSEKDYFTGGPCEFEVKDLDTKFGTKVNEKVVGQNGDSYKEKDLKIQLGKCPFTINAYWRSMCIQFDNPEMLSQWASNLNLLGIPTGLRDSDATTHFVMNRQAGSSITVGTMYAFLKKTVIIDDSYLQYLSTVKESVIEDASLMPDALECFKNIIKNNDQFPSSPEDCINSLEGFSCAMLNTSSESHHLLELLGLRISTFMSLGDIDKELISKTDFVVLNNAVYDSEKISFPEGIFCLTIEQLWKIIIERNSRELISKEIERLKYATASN
# Summary of the method: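 Purified recombinant […] N-terminal fragment of S. pombe Nbs1 titrated by ITC with the same Mdc1 phosphothreonine peptide used for the human protein. An unphosphorylated peptide of identical sequence was also tested. Affinity was derived from the titration.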
# [4] = target: T2, human Nbs1 (hNbs1) FHA/BRCT fragment (1-382) (Homo sapiens, UniProt O60934); assay: ITC of phosphopeptides with wild-type hNbs1 N-terminal fragment; assay type: binding
# T2 sequence (O60934 1-382): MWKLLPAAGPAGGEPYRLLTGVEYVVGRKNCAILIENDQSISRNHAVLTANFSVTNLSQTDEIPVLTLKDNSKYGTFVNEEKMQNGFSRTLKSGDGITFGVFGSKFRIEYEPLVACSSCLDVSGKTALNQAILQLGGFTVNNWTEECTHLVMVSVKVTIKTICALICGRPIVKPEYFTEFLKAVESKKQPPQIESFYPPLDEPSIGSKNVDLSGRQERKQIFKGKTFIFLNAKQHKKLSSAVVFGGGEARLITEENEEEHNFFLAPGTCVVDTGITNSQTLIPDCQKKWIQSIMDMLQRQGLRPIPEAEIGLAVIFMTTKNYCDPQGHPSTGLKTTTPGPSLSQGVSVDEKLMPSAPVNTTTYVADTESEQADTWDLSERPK
# [5] = target: T3, human Nbs1 N-terminal FHA/BRCT-repeat fragment (1-382) (human, UniProt O60934 1-382); assay: ITC
# T3 sequence: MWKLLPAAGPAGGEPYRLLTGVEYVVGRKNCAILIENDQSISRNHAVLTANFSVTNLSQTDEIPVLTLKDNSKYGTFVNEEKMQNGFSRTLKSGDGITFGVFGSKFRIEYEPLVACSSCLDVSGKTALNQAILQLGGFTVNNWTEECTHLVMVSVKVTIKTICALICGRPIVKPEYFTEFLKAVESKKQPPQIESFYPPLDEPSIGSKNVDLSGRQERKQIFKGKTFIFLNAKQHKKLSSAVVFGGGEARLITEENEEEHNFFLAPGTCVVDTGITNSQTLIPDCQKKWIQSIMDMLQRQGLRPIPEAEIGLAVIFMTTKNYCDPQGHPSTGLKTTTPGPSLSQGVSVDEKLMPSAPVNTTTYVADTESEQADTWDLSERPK
# hNbs1 (1-382) K160M = target: T4, hNbs1 (1-382) K160M (human, UniProt O60934 1-382, K160M); assay: ITC
# T4 sequence: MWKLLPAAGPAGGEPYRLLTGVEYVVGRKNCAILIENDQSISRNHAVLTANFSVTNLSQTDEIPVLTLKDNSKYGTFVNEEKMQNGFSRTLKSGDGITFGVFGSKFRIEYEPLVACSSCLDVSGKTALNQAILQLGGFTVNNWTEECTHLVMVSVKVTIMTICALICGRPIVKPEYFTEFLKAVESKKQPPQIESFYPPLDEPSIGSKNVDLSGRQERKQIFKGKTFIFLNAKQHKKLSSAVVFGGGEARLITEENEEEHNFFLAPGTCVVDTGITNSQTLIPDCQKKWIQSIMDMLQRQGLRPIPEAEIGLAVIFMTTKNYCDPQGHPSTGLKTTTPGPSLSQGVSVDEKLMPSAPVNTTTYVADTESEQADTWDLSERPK
# hNbs1 (1-382) R28A = target: T5, hNbs1 (1-382) R28A (human, UniProt O60934 1-382, R28A); assay: ITC
# T5 sequence: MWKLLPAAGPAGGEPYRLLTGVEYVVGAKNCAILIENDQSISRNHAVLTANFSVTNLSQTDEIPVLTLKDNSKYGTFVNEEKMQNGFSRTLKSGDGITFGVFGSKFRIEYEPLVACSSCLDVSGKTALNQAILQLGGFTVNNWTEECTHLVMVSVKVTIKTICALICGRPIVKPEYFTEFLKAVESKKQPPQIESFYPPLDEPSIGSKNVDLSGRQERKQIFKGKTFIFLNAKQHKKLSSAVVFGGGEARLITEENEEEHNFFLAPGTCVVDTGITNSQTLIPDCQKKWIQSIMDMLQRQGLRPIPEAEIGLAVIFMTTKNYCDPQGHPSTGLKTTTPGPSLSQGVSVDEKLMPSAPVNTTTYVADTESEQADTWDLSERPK
# hNbs1 (1-382) S42A = target: T6, hNbs1 (1-382) S42A (human, UniProt O60934 1-382, S42A); assay: ITC
# T6 sequence: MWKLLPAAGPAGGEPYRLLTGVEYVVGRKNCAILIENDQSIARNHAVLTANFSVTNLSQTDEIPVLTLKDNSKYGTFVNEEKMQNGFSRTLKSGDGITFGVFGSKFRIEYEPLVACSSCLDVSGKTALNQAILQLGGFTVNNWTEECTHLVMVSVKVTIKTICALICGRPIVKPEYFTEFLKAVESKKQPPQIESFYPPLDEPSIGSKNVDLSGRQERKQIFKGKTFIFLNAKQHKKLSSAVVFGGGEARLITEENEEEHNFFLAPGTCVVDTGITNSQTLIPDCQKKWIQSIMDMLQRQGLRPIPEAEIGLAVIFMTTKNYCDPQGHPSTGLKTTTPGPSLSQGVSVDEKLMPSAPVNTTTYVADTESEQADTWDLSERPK
# spNbs1 (1-324) R27A = target: T7, spNbs1 (1-324) R27A (Schizosaccharomyces pombe, UniProt O43070 1-324, R27A); assay: ITC
# T7 sequence: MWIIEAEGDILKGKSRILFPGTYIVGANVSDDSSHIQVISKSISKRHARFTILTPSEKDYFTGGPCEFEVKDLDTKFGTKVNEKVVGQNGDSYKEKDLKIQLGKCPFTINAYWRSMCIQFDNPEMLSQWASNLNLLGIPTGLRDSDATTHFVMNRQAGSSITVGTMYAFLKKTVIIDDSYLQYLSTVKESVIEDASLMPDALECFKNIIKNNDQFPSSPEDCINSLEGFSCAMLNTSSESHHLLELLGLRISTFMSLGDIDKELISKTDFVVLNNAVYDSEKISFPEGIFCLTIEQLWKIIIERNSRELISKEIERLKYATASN
molecule,measurement,setting,value
Ctp1 Site 1 di-phosphorylated peptide (pSer-77/pThr-79),fold weaker binding than the di-phosphorylated Site 2 peptide,[1],30 fold
Ctp1 Site 1 peptide phosphorylated only on pThr-79,fold weaker binding than the di-phosphorylated Site 1 peptide,[1],8 fold
Ctp1 Site 2 di-phosphorylated peptide (pSer-87 and pThr-89),Kd,[1],50 nM
Ctp1 Site 2 peptide phosphorylated only on pThr-89,fold weaker binding than the di-phosphorylated Site 2 peptide,[1],10 fold
Ctp1 peptide containing singly phosphorylated Thr-78,Kd,[1],200 nM
Mdc1 SDpTD mono-phosphorylated peptide,fold reduced affinity against the di-phosphorylated Mdc1 peptide,[2],17 fold
Mdc1 pSDpTD motif di-phosphorylated peptide (Mdc1 residues 325-336) (from UniProt Q14676 325-336),Kd,[1],500 nM
same,Kd,[2],1000 nM
same,stoichiometry N,[2],> 1
pSDTD: Mdc1 peptide of the same sequence in which the threonine was not phosphorylated (GFID[pS]DTDAEEE),binding to spNbs1 (in words),[3],neither spNbs1 nor hNbs1 bound
same,binding to hNbs1 (in words),[4],neither spNbs1 nor hNbs1 bound
same,binding to hNbs1 (in words),[4]; listed as mono-phosphorylated pSDTD,lack of hNbs1 interactions
FID[pS]D[pT]DVEEE [di-phosphorylated peptide with a core consensus of all six Mdc1 motifs (FIDpSDpTDVEEE)],stoichiometry N,[5],> 1
same,fold reduction of stoichiometry against wild-type hNbs1,hNbs1 (1-382) K160M,~2 fold
same,fold reduction of stoichiometry against wild-type hNbs1,hNbs1 (1-382) R28A,~2 fold
same,fold reduction of stoichiometry against wild-type hNbs1,hNbs1 (1-382) S42A,~2 fold
GFID[pS]D[pT]DAEEE [Mdc1 pSDpTD motif di-phosphorylated peptide (Mdc1 residues 325-336)],fold reduction of apparent binding affinity against wild-type spNbs1,spNbs1 (1-324) R27A,~100 fold

# — article PMC2900601 (Cell, 2009)
